TRPC4 inh: inhibitors of mouse TRPC4 channel, primary screen, Fluo4 calcium, HEK293 TRPC4beta/mu-opioid cells; Short transient receptor potential channel 4 (Mus musculus), Q9QUQ5; DAMGO-evoked Fluo4 calcium flux; hits give low values; B-score at 10 µM; 0.39% of 300,000 active; AID 2247, 2010;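 active = B-score over 3 SD under the library average, no early fluorescence shift, positive overall ratio signal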
Target sequence (Q9QUQ5 whole entry, looked up): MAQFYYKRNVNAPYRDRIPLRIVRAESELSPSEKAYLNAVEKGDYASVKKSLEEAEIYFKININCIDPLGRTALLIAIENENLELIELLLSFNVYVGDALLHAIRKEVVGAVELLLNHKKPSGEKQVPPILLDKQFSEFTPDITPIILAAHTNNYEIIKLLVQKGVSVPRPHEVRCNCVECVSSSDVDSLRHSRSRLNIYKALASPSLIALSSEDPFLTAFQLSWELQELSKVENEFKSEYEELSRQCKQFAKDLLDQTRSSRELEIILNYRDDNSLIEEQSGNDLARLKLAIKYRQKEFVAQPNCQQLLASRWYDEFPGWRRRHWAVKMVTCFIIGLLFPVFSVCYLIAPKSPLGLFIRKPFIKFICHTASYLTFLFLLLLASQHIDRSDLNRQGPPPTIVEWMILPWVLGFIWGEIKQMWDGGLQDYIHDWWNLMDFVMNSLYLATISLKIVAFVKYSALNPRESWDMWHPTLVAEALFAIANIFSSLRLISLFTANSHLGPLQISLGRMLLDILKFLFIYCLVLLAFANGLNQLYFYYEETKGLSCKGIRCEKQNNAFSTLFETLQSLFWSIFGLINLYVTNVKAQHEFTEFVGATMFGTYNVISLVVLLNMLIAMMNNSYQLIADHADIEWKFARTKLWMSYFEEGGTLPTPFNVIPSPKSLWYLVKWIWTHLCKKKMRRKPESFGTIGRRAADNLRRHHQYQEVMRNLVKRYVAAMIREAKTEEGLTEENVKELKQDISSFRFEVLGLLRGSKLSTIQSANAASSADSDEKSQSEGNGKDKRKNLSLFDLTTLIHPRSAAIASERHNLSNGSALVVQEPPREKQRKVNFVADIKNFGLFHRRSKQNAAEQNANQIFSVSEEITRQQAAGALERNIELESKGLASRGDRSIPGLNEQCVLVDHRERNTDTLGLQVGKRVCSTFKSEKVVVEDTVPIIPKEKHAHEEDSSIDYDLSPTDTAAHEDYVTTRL
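Assay system – HEK293 line stably carrying TRPC4beta and mu-opioid receptor · Doses – single dose · Detection – Fluo4 calcium-dye fluorescence, kinetic read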
TRPC4 act: activators of mouse TRPC4 channel, primary screen, Fluo4 calcium, HEK293 TRPC4beta/mu-opioid cells. Fluo4 calcium fluorescence; hits give high values. B-score at 10 µM. 0.49% of 310,000 active;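 active = B-score above 5 SD of library B-scores, and initial fluorescence ratio not above library mean plus 5 SD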;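 also: positive B-score marks a calcium rise read as TRPC4 activation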
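Assay system: HEK293 stable line with TRPC4beta plus mu-opioid receptor. Times: dye 45 min RT, read 110 s. Measured by: kinetic Fluo4 calcium fluorescence. Measure: B score of integrated ratio. Controls: assay buffer as low control, maximal DAMGO as high control.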
TRPC6 inh: mouse TRPC6 channel inhibitors, primary screen, cell-based, HEK293, membrane potential dye; AID 2553, 2010; 1.1% of 310,000 active; B-score at 10 µM; ACh-evoked depolarization; hits give low values;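 active = B-score under library mean minus 3 SD, initial fluorescence not abnormally high, positive integrated signal ratio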;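 also: B-score derived from integrated fluorescence ratio over the kinetic read; more negative B-score means stronger inhibition of depolarization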
TRPC4 PAM: positive allosteric modulators of TRPC4, primary screen, cell-based, mouse TRPC4beta, HEK293 mu-opioid, Fluo-4 calcium. Short transient receptor potential channel 4 (Mus musculus), Q9QUQ5. DAMGO EC20, Fluo-4 Ca2+ flux; hits give high values. B-score at 10 µM. 0.42% of 310,000 active. AID 2227, 2009;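 active = B-score of calcium response area above 5 SD of library B-scores, with initial fluorescence ratio within 5 SD of library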;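 also: B-score of integrated fluorescence ratio over time as area under calcium response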
TRPC6 act: mouse TRPC6 channel activators, primary screen, cell-based, HEK293, membrane potential dye | 0.13% of 310,000 active | Short transient receptor potential channel 6 (Mus musculus), Q61143 | HEK293-TRPC6 membrane potential dye fluorescence; hits give high values | B-score at 10 µM;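 active = B-score of the integrated fluorescence ratio above library mean plus 3 SD, and starting fluorescence ratio within library mean plus 5 SD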;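 also: higher score means more depolarization so channel activation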
Starred values were filed as active, the others as inactive. Sampled rows, rich in hits. Any-hit rate of the full collection: about 2.3%.

Screening O=C1CCCC(=O)N1c1ccc(N2CCN(c3ccc([N+](=O)[O-])cc3)CC2)c([N+](=O)[O-])c1 returned TRPC4 inh inactive, TRPC4 act inactive, TRPC6 inh inactive, TRPC4 PAM 21* and TRPC6 act inactive.
`N=c1n(Cc2ccccc2)c2ccccc2n1Cc1ccccc1` gave TRPC4 inh inactive, TRPC4 act inactive, TRPC6 inh inactive, TRPC4 PAM inactive and TRPC6 act inactive.
For Cc1cc(C)cc(NC(=S)N2CCN(c3ncc(C(F)(F)F)cc3Cl)CC2)c1 the results were TRPC4 inh inactive, TRPC4 act 141*, TRPC6 inh inactive, TRPC4 PAM inactive and TRPC6 act inactive.
Cn1cccc1-c1nc2ccccc2n1Cc1ccccc1 was read as TRPC4 inh -5*, TRPC4 act inactive, TRPC6 inh inactive, TRPC4 PAM inactive and TRPC6 act inactive.
`Cc1onc(-c2c(Cl)cccc2Cl)c1C(=O)O/N=C(\C#N)c1c(Cl)cccc1Cl` gave TRPC4 inh inactive, TRPC4 act inactive, TRPC6 inh inactive, TRPC4 PAM inactive and TRPC6 act inactive.
N#CC1(NC(=O)Cn2ncc(Cl)c(Cl)c2=O)CCCCC1 was read as TRPC4 inh inactive, TRPC4 act inactive, TRPC6 inh inactive, TRPC4 PAM inactive and TRPC6 act inactive.
Screening CCN(CC)CCCNC(=S)N1CCN(c2nc3ccccc3n2CC)CC1 returned TRPC4 inh inactive, TRPC4 act inactive, TRPC6 inh inactive, TRPC4 PAM 15* and TRPC6 act inactive.
`Cc1oc(-c2ccc(Cl)cc2)nc1CS(=O)CC(=O)NC1CCCCC1` (stereo unspecified) gave TRPC4 inh inactive, TRPC4 act inactive, TRPC6 inh inactive, TRPC4 PAM inactive and TRPC6 act inactive.
Screening Fc1ccc(C2CCNCC2COc2ccc3c(c2)OCO3)cc1 (stereo unspecified) returned TRPC4 inh inactive, TRPC4 act 102*, TRPC6 inh inactive, TRPC4 PAM inactive and TRPC6 act inactive.
For CN(Cc1ccco1)C(=O)Cn1ncc2c([nH]c3ccccc32)c1=O the results were TRPC4 inh inactive, TRPC4 act inactive, TRPC6 inh inactive, TRPC4 PAM 20* and TRPC6 act inactive.
`CCC1CCC(N2CCN(c3cccc(OC)c3)CC2)CC1` (stereo unspecified) gave TRPC4 inh inactive, TRPC4 act inactive, TRPC6 inh inactive, TRPC4 PAM inactive and TRPC6 act inactive.
Screening COc1cc(C2(c3ccc(O)c(OC)c3)C(=O)Nc3c(C)cc(Br)cc32)ccc1O returned TRPC4 inh inactive, TRPC4 act inactive, TRPC6 inh inactive, TRPC4 PAM 27* and TRPC6 act inactive.
For CCCN(CCC)CCCNC(=S)Nc1ccc2nc3n(c(=O)c2c1)CCCCC3 the results were TRPC4 inh inactive, TRPC4 act inactive, TRPC6 inh inactive, TRPC4 PAM 14* and TRPC6 act inactive.
`CCN(CC)CC(=O)N1CCCC(N2CCN(c3cccc(C(F)(F)F)c3)CC2)C1` (stereo unspecified) gave TRPC4 inh inactive, TRPC4 act inactive, TRPC6 inh inactive, TRPC4 PAM inactive and TRPC6 act inactive.
O=C(Cn1nnc(-c2cccs2)n1)NCCc1ccccc1 was read as TRPC4 inh inactive, TRPC4 act inactive, TRPC6 inh inactive, TRPC4 PAM inactive and TRPC6 act inactive.
For CCOC(=O)[C@@H]1CCN(Cc2ccccc2)C[C@H]1c1ccccc1 the results were TRPC4 inh -7*, TRPC4 act inactive, TRPC6 inh inactive, TRPC4 PAM inactive and TRPC6 act inactive.
Cc1ccc(NC(=O)CN(C)C(=O)Cn2ccsc2=N)cc1 was read as TRPC4 inh inactive, TRPC4 act inactive, TRPC6 inh inactive, TRPC4 PAM inactive and TRPC6 act inactive.
`Clc1cccc2sc(-c3nnc(-c4ccccc4)o3)c(Cl)c12` gave TRPC4 inh inactive, TRPC4 act inactive, TRPC6 inh inactive, TRPC4 PAM inactive and TRPC6 act inactive.
